Data published in ChEMBL document CHEMBL2086384, “Chiral cyclohexane 1,3-diones as inhibitors of mutant SOD1-dependent protein aggregation for the treatment of ALS” (ACS Med Chem Lett, 2012).
Blank lines part the entries; values can stand above or below the molecule they belong to. Activity calls are given as the source filed them. No cut-off for these calls is given here.

How the values were obtained:
[1] = Inhibition of SOD1 G93A mutant-induced protein aggregation in MG132-treated rat PC12 cells assessed as decrease in cell death incubated for 24 hrs prior to MG132 treatment measured after 48 hrs by Calcein-AM staining method; format: cell-based; settings: PC-12
Cerebral cortex neuron [2] = assay: Inhibition of SOD1 G93A mutant-induced protein aggregation in MG132-treated rat primary cortical neurons assessed as decrease in cell death up to 100 uM incubated for 24 hrs prior to MG132 treatment measured after 48 hrs by Calcein-AM staining method; format: cell-based
Liver [3] = assay: Half life in mouse liver microsomes at 1 uM after 1 hr in absence of NADPH; format: ADME, Microsome
Summary of the method: (§1)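 Human or mouse liver microsomes; test compound at 1 μM, incubated at 37 °C for 1 h with and without NADPH. Intrinsic clearance given in mL/min/kg and half-life in min.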

[4] = Apparent permeability of the compound from basal to apical side of human Caco2 cells at 50 uM after 2 hrs; format: ADME, cell-based; settings: Caco-2
[5] = Drug uptake in brain at 500 mg/kg, ip; format: ADME, organism-based; parameters: dose 500 mg/kg, route intraperitoneal; settings: in vivo, read-out: Drug uptake
Summary of the method: (§2)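 Single i.p. dose of 500 mg/kg in mice. Blood and brain levels were sampled over time to find the maximum level and Tmax.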

[6] = Half life in blood at 500 mg/kg, ip; format: ADME, organism-based; parameters: dose 500 mg/kg, route intraperitoneal
Summary of the method: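 Compound given i.p. at 500 mg/kg. Concentrations were measured in blood, with brain levels sampled in the same study. The half-life was taken from the blood time course.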

[7] = Aqueous solubility of the compound in DMSO after 1 hr by spectrophotometry; format: physicochemical
Summary of the method: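 Aqueous solubility: DMSO stock diluted into PBS to a final 1% DMSO. The limit was taken as the highest concentration showing no precipitation.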

[8] = Intrinsic clearance in human liver microsomes at 1 uM after 1 hr in absence of NADPH; format: ADME, Microsome; settings: read-out: CLH; summary of the method: as §1
[9] = Toxicity in mouse administered BID; format: organism-based; settings: in vivo
Summary of the method: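 Tolerable dose range found in wild-type mice by escalating the dose given b.i.d.; maximum tolerated dose taken as the read-out.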

Liver microsomes [10] = assay: Half life in human liver microsomes at 1 uM after 1 hr in absence of NADPH; format: ADME, Microsome; summary of the method: as §1
Mus musculus [11] = assay: Increase in life span of transgenic mouse expressing human SOD1 G93A mutant at 20 mg/kg administered QD until death relative to untreated-control; format: functional
Summary of the method: (§3)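 Transgenic mice expressing human G93A mutant SOD1, cohorts matched for age (±3 days) and "f" generation, drawn from multiple litters. Dosed 10, 20 or 30 mg/kg once daily from 6 weeks of age until end of life; untreated G93A mice served as controls. Survival read out by Kaplan-Meier plot and reported as mean ± value in days, with p values.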

[12] = Tmax in brain at 500 mg/kg, ip; format: ADME, organism-based; parameters: dose 500 mg/kg, route intraperitoneal
Summary of the method: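 Compound given as a single intraperitoneal dose of 500 mg/kg. Levels were followed over time in both blood and brain. Tmax is the time at which the brain concentration peaked.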

[13] = Half life in plasma; format: ADME, cell-free
[14] = Drug uptake in blood at 500 mg/kg, ip at 12 hrs; format: ADME, organism-based; parameters: dose 500 mg/kg, route intraperitoneal; settings: read-out: Drug uptake; summary of the method: as §2
Cerebral cortex neuron [15] = assay: Inhibition of SOD1 G93A mutant-induced protein aggregation in MG132-treated rat primary cortical neurons assessed as decrease in cell death at 3 uM incubated for 24 hrs prior to MG132 treatment measured after 48 hrs by Calcein-AM staining method; format: cell-based
Liver microsomes [16] = assay: Drug metabolism in rat liver microsomes at 10 uM after 1 hr by LC-PDA-MS/MS analysis; format: ADME, Microsome
Caco-2 = assay: Efflux ratio of apparent permeability from basal to apical to apical to basal side of human Caco2 cells at 50 uM after 2 hrs; format: ADME, cell-based; settings: caco-2, 2 h
Mus musculus [17] = assay: Increase in life span of transgenic mouse expressing human SOD1 G93A mutant assessed as survival at 30 mg/kg administered QD until death (reference value: 125.7+/-4.3 days); format: functional; summary of the method: as §3
Liver [18] = assay: Half life in mouse liver microsomes at 1 uM after 1 hr in presence of NADPH; format: ADME, Microsome; summary of the method: as §1
Mus musculus [19] = assay: Increase in life span of transgenic mouse expressing human SOD1 G93A mutant assessed as survival at 10 mg/kg administered QD until death (reference value: 125.7+/-4.3 days); format: functional; summary of the method: as §3
[20] = Apparent permeability of the compound from apical to basal side of human Caco2 cells at 50 uM after 2 hrs; format: ADME, cell-based; settings: Caco-2
Liver microsomes [21] = assay: Half life in human liver microsomes at 1 uM after 1 hr in presence of NADPH; format: ADME, Microsome; summary of the method: as §1
Mus musculus [22] = assay: Increase in life span of transgenic mouse expressing human SOD1 G93A mutant at 22 mg/kg; format: functional
Cerebral cortex neuron [23] = assay: Inhibition of SOD1 G93A mutant-induced protein aggregation in MG132-treated rat primary cortical neurons assessed as decrease in cell death at 10 uM incubated for 24 hrs prior to MG132 treatment measured after 48 hrs by Calcein-AM staining method; format: cell-based

Structure (SMILES): O=C1CC(=O)CC(C2CC2c2cc(C(F)(F)F)cc(C(F)(F)F)c2)C1 (racemic)
EC50 [1]: 1000 nM | inhibition (Cerebral cortex neuron [2]): Active

Structure (SMILES): C[C@H](Oc1cc(C(F)(F)F)cc(C(F)(F)F)c1)C1CC(=O)CC(=O)C1
t1/2 (Liver [3]): 0.867 h | Papp B→A at 2 h, 50 µM [4]: 1.5 ×10⁻⁶ cm/s | EC50 [1]: 300 nM | concentration [5]: 8.3 µM | inhibition (Cerebral cortex neuron [2]): Active | half-life [6]: 12 h | solubility [7]: >= 100 uM | CLint scaled at 1 µM [8]: 10 mL/min/kg | MTD [9]: 1280 mg/kg | t1/2 (Liver microsomes [10]): > 3 h | survival at 20 mg/kg (Mus musculus [11]): 13% | Tmax [12]: 12 h | t1/2 [13]: > 1 h | concentration at 12 h [14]: 245 µM | inhibition (Cerebral cortex neuron [15]): > 90% | Drug metabolism (Liver microsomes [16]): Active | Ratio (Caco-2): 0.1 | Survival (Mus musculus [17]): 127.9 days | t1/2 (Liver [18]): 0.867 h | Survival (Mus musculus [19]): 139.2 days | Papp A→B at 2 h, 50 µM [20]: 24.1 ×10⁻⁶ cm/s

Structure (SMILES): O=C1CC(=O)CC(c2cc(C(F)(F)F)cc(C(F)(F)F)c2)C1
EC50 [1]: 700 nM | inhibition (Cerebral cortex neuron [2]): inactive

Structure (SMILES): C[C@@H](Oc1cc(C(F)(F)F)cc(C(F)(F)F)c1)C1CC(=O)CC(=O)C1
EC50 [1]: 1300 nM | inhibition (Cerebral cortex neuron [2]): Active

t1/2 (Liver [3]): 0.617 h | Papp B→A at 2 h, 50 µM [4]: 1.1 ×10⁻⁶ cm/s | solubility [7]: >= 100 uM | CLint scaled at 1 µM [8]: 12 mL/min/kg | t1/2 (Liver microsomes [10]): > 3 h | t1/2 [13]: 1.18 h | Ratio (Caco-2): 0.1 | t1/2 (Liver [18]): 0.467 h | t1/2 (Liver microsomes [21]): 0.817 h | Papp A→B at 2 h, 50 µM [20]: 21.7 ×10⁻⁶ cm/s
Structure (SMILES): O=C1CC(=O)CC([C@@H]2C[C@H]2c2cc(C(F)(F)F)cc(C(F)(F)F)c2)C1
EC50 [1]: 800 nM | inhibition (Cerebral cortex neuron [2]): Active

Structure (SMILES): CC(Oc1cc(C(F)(F)F)cc(C(F)(F)F)c1)C1CC(=O)CC(=O)C1 (racemic)
EC50 [1]: 700 nM | inhibition (Cerebral cortex neuron [2]): Active

Structure (SMILES): Nc1nc2ccc(OC(F)(F)F)cc2s1 [RILUZOLE]
survival at 22 mg/kg (Mus musculus [22]): 10%

Structure (SMILES): O=C1CC(=O)CC([C@H]2C[C@@H]2c2cc(C(F)(F)F)cc(C(F)(F)F)c2)C1
EC50 [1]: 1390 nM | inhibition (Cerebral cortex neuron [2]): Active

Structure (SMILES): O=c1cc(COc2cc(Cl)cc(Cl)c2)[nH][nH]1
inhibition (Cerebral cortex neuron [23]): Active
